Source: the RNAGym collection of RNA variant scans (doi:10.1101/gad.245936.114)
Fewer inactive variants are shown than the library holds.

B1: tRNA (parent)
chain: CUCUCGGUAGCCAAGUUGGUUUAAGGCGCAAGACUUUAAUUUAUCACUACGAAAUCUUGAGAUCGGGCGUUCGACUCGCCCCCGGGAGAUUUUUUCCUCGAGCAA

Variants of: B1
Assay: nonsense suppression (GFP-seq) (ratio to wild type); higher = more function; SUP4oc tRNA, yeast GFP reporter sort-seq
In short: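 Yeast carrying genome-integrated SUP4oc tRNA variants from a library with ~3% random mutations were grown in raffinose/galactose medium with 80 mg/L adenine. Each strain also carried a galactose-driven GFP ochre reporter and RFP. Cells were sorted into GFP/RFP bins, and each bin was Illumina-sequenced (phred ≥30). Nonsense suppression (GFPSEQ) is the bin median GFP/RFP, weighted by each variant's estimated cell share per bin, relative to wild-type SUP4oc; variants needed ≥100 reads and ≥30 cells.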

Point of comparison: A13C A87C, nonsense suppression 0.0539. Against it:
- C12U G85U — higher, 0.0919
- C12U G85C — higher, 0.111
- A13U G85A — higher, 1.2
- A13U A54C G66A A74C G86A — lower, ≤ 0.026
- C12U A31G G65A — lower, ≤ 0.026
- A13C A31U G61C — lower, ≤ 0.026
- C12G G25C C75A — higher, 0.482
- A13U A24G — higher, 0.96
- A13U A24U — higher, 0.863
- C11U C27G A74G — lower, ≤ 0.026
- A13U A24G G61C — lower, 0.0375
- A13C A54G G73C — lower, ≤ 0.026
- C11U G18C U20G U76G — lower, ≤ 0.026
- C12U G19U U57C C77A A89U — lower, ≤ 0.026
- A14C C56A C81G — lower, ≤ 0.026
- A13C U57C — lower, 0.0326
- C11U C56G G73C G78A C79G — lower, ≤ 0.026
- C12U C79U — higher, 0.205
- A13G C29A — lower, 0.03
- A13C C75U G85U — higher, 0.333
- A13C G25A — lower, 0.0288
- C11U G78U — lower, ≤ 0.026
- C11G C34A U63A G65C — lower, ≤ 0.026
- A13C A30G — higher, 0.892
- A13C U21C — higher, 1.17
- A13C U21A — higher, 1.19
- C11U A33G A74C C83A — lower, ≤ 0.026
- A13G U16A — lower, 0.0391
- A13G U16G — higher, 0.207
- C11U U70G C79A — lower, ≤ 0.026
- A13C G61U C68U — higher, 0.414
- C12A C77A G86U — lower, ≤ 0.026
- A13G G59U — lower, ≤ 0.026
- C11A U63G — lower, ≤ 0.026
- C12A G78A — lower, 0.045
- C11G C56G G84U — lower, ≤ 0.026
- A13C U17G — higher, 0.958
- A13U U16G C82U — higher, 0.377
- C11G C80G — lower, ≤ 0.026
- C12A A89G — lower, ≤ 0.026
- A13G A30G — higher, 0.105
- C12G A33U U55C C72A G73A U76C — lower, ≤ 0.026
- C11U C75A — higher, 0.168
- C11U G61C A87U — lower, ≤ 0.026
- C12G U17C U21G — lower, ≤ 0.026
- C11G A23G C34A C81U — lower, ≤ 0.026
- C12U A13G U21A — lower, 0.0262
- A13U C81A — lower, ≤ 0.026
- A13U C81G — higher, 0.0578
- C11G U16G U58A G61A G67C — lower, ≤ 0.026
- A13C G66C — lower, ≤ 0.026
- C12A G18U U70C G88U — lower, ≤ 0.026
- C11A U17C — lower, ≤ 0.026
- C12U C27U — higher, 0.121
- C12U G61U — higher, 0.248
- C12U U63G — higher, 0.121
- C12U U63A — higher, 0.697
- C11A G25C G61C — lower, ≤ 0.026
- C11U C29G — lower, ≤ 0.026
- A13C C72U — higher, 0.23
- A13G U17C A23C C75A G88A — lower, ≤ 0.026
- A13C C29U — higher, 0.806
- C11U U63G — lower, 0.034
- A13G A24U — lower, 0.0411
- A13U C72G — lower, 0.032
- C11U A62G U63A — lower, ≤ 0.026
- C12U U35C — lower, 0.0352
- C12U U55G U70G C83U — lower, ≤ 0.026
- C12U A30G — higher, 0.363
- C12U C64A — lower, ≤ 0.026
- C12U C64U — lower, ≤ 0.026
- A13C A87G — higher, 0.127
- A13C A14U — higher, 0.206
- C12U U16C — higher, 0.853
- C12U U16G — higher, 0.785
- A13U U57A — lower, 0.0273
- C12U U76A — higher, 0.244
- C12U U76G — higher, 0.0906
- C12U U76C — higher, 0.818
- C12G U71G — higher, 0.859
- C12U G25A A74G — lower, ≤ 0.026
- C11U U55A G61C G88C — lower, ≤ 0.026
- C11U G19A G25A C29U G59A — lower, ≤ 0.026
- A13C A60U — higher, 1.07
- A13C A60C — higher, 0.29
- A13C A60G — higher, 0.392
- A14C C29U — lower, ≤ 0.026
- A13G C82A — lower, ≤ 0.026
- C11A G61A — higher, 0.22
- C12A U35A C81G — lower, ≤ 0.026
- C12U U17C — higher, 0.212
- A13C A31C U76A — lower, ≤ 0.026
- C11A G66C — lower, ≤ 0.026
- A13C A33U — lower, 0.0508
- C12A A24C — lower, 0.035
- A13C U57A G66A — lower, ≤ 0.026
- C12A G18U G66A U70C C77G C83U — lower, ≤ 0.026
- A13U G65A — lower, ≤ 0.026
- A13U G65U — higher, 0.0575
- C12U U22G — higher, 0.745
- C12U C81A — lower, 0.0405
- A13C G67A — higher, 0.0799
- A13U U21A — higher, 0.803
- A13U U21G — higher, 0.763
- C12U — higher, 0.773
- A13U A30U — higher, 0.0763
- A13C G78A — higher, 0.208
- A13U C79U — higher, 0.175
- A13C G84C — lower, 0.0388
- A13C G84A — higher, 0.175
- C12U G78U G84C — lower, ≤ 0.026
- C11G A13U A62C — lower, ≤ 0.026
- A13U A33G — higher, 0.194
- A13G C75A — higher, 0.71
- A13G C75U — higher, 0.305
- A13C C27U — lower, 0.0494
- C11U G84C A89C — lower, ≤ 0.026
- A13C G18U G26A A31U — lower, ≤ 0.026
- C12U U21A A31G — higher, 0.214
- C12U G28U — higher, 0.0705
- C12U G28A — higher, 0.51
- C12A G32C U57G — lower, ≤ 0.026
- A13G G85A — higher, 0.214
- C12U A23C G78C — lower, ≤ 0.026
- A13C G61U A87C — lower, ≤ 0.026
- C12U C29U — higher, 0.206
- A13C U76A — higher, 0.282
- C11G G59A C64A — lower, ≤ 0.026
- A13U G32C C56G C75U — higher, 0.912
- C12U A23G — higher, 0.0776
- A13C A89G — higher, 0.122
- A13C G88A — higher, 0.0766
- C12U C27U G61C — lower, ≤ 0.026
- A14C A31G A74U C80G — lower, ≤ 0.026
- C12U G88U — higher, 0.0717
- C12U A60G — higher, 0.406
- C12U A60U — higher, 0.723
- C11G G15U G78C — lower, ≤ 0.026
- C11G U17C U21C U63C — lower, ≤ 0.026
- A13U C29U — higher, 0.751
- C11G A24G A74G — lower, ≤ 0.026
- C11A U71C A89G — lower, ≤ 0.026
- C11U — lower, ≤ 0.026
- A13G G67C C83G — lower, ≤ 0.026
- A13U — higher, 1.03
- A13G — higher, 0.191
- A13C — higher, 1.13
- A13U G15A — lower, 0.046
- A13U U16A G85U — higher, 0.173
- A13G U21G C77G — lower, ≤ 0.026
- A14C A31C U58C C72A U76C C77G — lower, ≤ 0.026
- C11U G18U A60G — lower, ≤ 0.026
- A13C C77U — lower, 0.0493
- A13U C29U C81U — higher, 0.0757
- A13U C79A G84U — lower, ≤ 0.026
- C11G G26C A30C — lower, ≤ 0.026
- A13U U57A G65A — lower, ≤ 0.026
- A13U C64U — lower, 0.0285
- A13U C83U — higher, 0.157
- C11A C12U G59A U71A — lower, ≤ 0.026
- C11A U58A G69A — lower, ≤ 0.026
- C11A U16C — lower, ≤ 0.026
- C12G U21A G59U — lower, ≤ 0.026
- A13G G61C — lower, 0.0301
- A13C C72U C81U — lower, ≤ 0.026
- C11G A24U A62C C68G — lower, ≤ 0.026
